Laboratory results from ChEMBL document CHEMBL4190362, “Synthesis, biological evaluation and quantitative structure-active relationships of 1,3-thiazolidin-4-one derivatives. A promising chemical scaffold endowed with high antifungal potency and low cytotoxicity” (Eur J Med Chem, 2017).

What was measured:
Staphylococcus aureus = test: Antibacterial activity against Staphylococcus aureus assessed as inhibition of microbial growth incubated for 18 to 22 hrs by broth microdilution method; format: functional
Outline: (§1)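 Broth microdilution in Mueller-Hinton II broth following NCCLS recommendations; compounds dissolved in DMSO.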

Staphylococcus warneri = test: Antibacterial activity against Staphylococcus warneri assessed as inhibition of microbial growth incubated for 18 to 22 hrs by broth microdilution method; format: functional; outline: as §1
Enterococcus faecalis = test: Antibacterial activity against Streptococcus faecalis assessed as inhibition of microbial growth incubated for 18 to 22 hrs by broth microdilution method; format: functional; outline: as §1
Escherichia coli = test: Antibacterial activity against Escherichia coli assessed as inhibition of microbial growth incubated for 18 to 22 hrs by broth microdilution method; format: functional; outline: as §1
Proteus mirabilis = test: Antibacterial activity against Proteus mirabilis assessed as inhibition of microbial growth incubated for 18 to 22 hrs by broth microdilution method; format: functional; outline: as §1
Enterobacter = test: Antibacterial activity against Enterobacter spp. assessed as inhibition of microbial growth incubated for 18 to 22 hrs by broth microdilution method; format: functional; outline: as §1
Klebsiella oxytoca = test: Antibacterial activity against Klebsiella oxytoca assessed as inhibition of microbial growth incubated for 18 to 22 hrs by broth microdilution method; format: functional; outline: as §1
Candida albicans = test: Antifungal activity against Candida albicans clinical isolates assessed as inhibition of microbial growth incubated for 24 hrs by broth microdilution method; format: functional
Outline: (§2)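 Twenty-two clinical Candida isolates (8 C. albicans, 4 C. glabrata, 3 C. tropicalis, 3 C. krusei, 2 C. parapsilosis, 2 C. sake) were identified by colony morphology and biochemistry and subcultured at 35 °C for purity. Compounds were dissolved in DMSO and tested by broth microdilution in Sabouraud dextrose broth per NCCLS/CLSI/EUCAST guidance. Values are geometric mean MIC per species (µg/mL).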

Nakaseomyces glabratus = test: Antifungal activity against Candida glabrata clinical isolates assessed as inhibition of microbial growth incubated for 24 hrs by broth microdilution method; format: functional; outline: as §2
Candida tropicalis = test: Antifungal activity against Candida tropicalis clinical isolates assessed as inhibition of microbial growth incubated for 24 hrs by broth microdilution method; format: functional; outline: as §2
Pichia kudriavzevii = test: Antifungal activity against Candida krusei clinical isolates assessed as inhibition of microbial growth incubated for 24 hrs by broth microdilution method; format: functional; outline: as §2
Candida parapsilosis = test: Antifungal activity against Candida parapsilosis clinical isolates assessed as inhibition of microbial growth incubated for 24 hrs by broth microdilution method; format: functional; conditions: Lodderomyces parapsilosis; outline: as §2
[Candida] sake = Antifungal activity against Candida sake clinical isolates assessed as inhibition of microbial growth incubated for 24 hrs by broth microdilution method; format: functional; conditions: Fermentozyma sake; outline: as §2
[1] = system: Streptococcus alpha-hemolyticus (Streptococcus sp.); test: Antibacterial activity against Streptococcus Streptococcus alpha hemolyticus assessed as inhibition of microbial growth incubated for 18 to 22 hrs by broth microdilution method

Row | SMILES | MIC (Staphylococcus aureus) | MIC (Staphylococcus warneri) | MIC (Enterococcus faecalis) | MIC (Escherichia coli) | MIC (Proteus mirabilis) | MIC (Enterobacter) | MIC (Klebsiella oxytoca) | MIC (Candida albicans) | MIC (Nakaseomyces glabratus) | MIC (Candida tropicalis) | MIC (Pichia kudriavzevii) | MIC (Candida parapsilosis) | MIC ([Candida] sake) | MIC [1]
1 | C/C(=N/N=C1\NC(=O)CS1)c1ccco1 | ≥ 256 µg/mL | ≥ 256 µg/mL | ≥ 256 µg/mL | ≥ 256 µg/mL | ≥ 256 µg/mL | ≥ 256 µg/mL | ≥ 256 µg/mL | 2 µg/mL | 2 µg/mL | 2 µg/mL | 2 µg/mL | 2 µg/mL | 2 µg/mL | ≥ 256 µg/mL
2 | CCC/C(CC)=N\N=C1/NC(=O)CS1 | ≥ 256 µg/mL | ≥ 256 µg/mL | ≥ 256 µg/mL | ≥ 256 µg/mL | ≥ 256 µg/mL | ≥ 256 µg/mL | ≥ 256 µg/mL | 2 µg/mL | 2 µg/mL | 16 µg/mL | 2 µg/mL | 4 µg/mL | 2 µg/mL | ≥ 256 µg/mL
3 | CC(=O)c1ccc(/C(C)=N\N=C2/NC(=O)CS2)cc1 | ≥ 256 µg/mL | ≥ 256 µg/mL | ≥ 256 µg/mL | ≥ 256 µg/mL | ≥ 256 µg/mL | ≥ 256 µg/mL | ≥ 256 µg/mL | 2 µg/mL | 2 µg/mL | 2 µg/mL | 8 µg/mL | 2 µg/mL | 8 µg/mL | ≥ 256 µg/mL
4 | O=C1CS/C(=N/N=C\c2c[nH]c3ccccc23)N1 | ≥ 256 µg/mL | ≥ 256 µg/mL | ≥ 256 µg/mL | ≥ 256 µg/mL | ≥ 256 µg/mL | ≥ 256 µg/mL | ≥ 256 µg/mL | 128 µg/mL | 16 µg/mL | 8 µg/mL | 16 µg/mL | 256 µg/mL | 256 µg/mL | ≥ 256 µg/mL
5 | C/C(CC(C)C)=N/N=C1\NC(=O)CS1 | ≥ 256 µg/mL | ≥ 256 µg/mL | ≥ 256 µg/mL | ≥ 256 µg/mL | ≥ 256 µg/mL | ≥ 256 µg/mL | ≥ 256 µg/mL | 2 µg/mL | 2 µg/mL | 2 µg/mL | 2 µg/mL | 2 µg/mL | 2 µg/mL | ≥ 256 µg/mL
6 | O=C1CS/C(=N/N=C\c2ccc3c(c2)OCO3)N1 | ≥ 256 µg/mL | ≥ 256 µg/mL | ≥ 256 µg/mL | ≥ 256 µg/mL | ≥ 256 µg/mL | ≥ 256 µg/mL | ≥ 256 µg/mL | 256 µg/mL | 256 µg/mL | 256 µg/mL | 256 µg/mL | 256 µg/mL | 256 µg/mL | ≥ 256 µg/mL
7 | C/C(=N/N=C1\NC(=O)CS1)c1ccc2ccc3ccccc3c2c1 | ≥ 256 µg/mL | ≥ 256 µg/mL | ≥ 256 µg/mL | ≥ 256 µg/mL | ≥ 256 µg/mL | ≥ 256 µg/mL | ≥ 256 µg/mL | 4 µg/mL | 4 µg/mL | 4 µg/mL | 8 µg/mL | 16 µg/mL | 16 µg/mL | ≥ 256 µg/mL
8 | C/C(=N/N=C1\NC(=O)CS1)C1CCCCC1 | ≥ 256 µg/mL | ≥ 256 µg/mL | ≥ 256 µg/mL | ≥ 256 µg/mL | ≥ 256 µg/mL | ≥ 256 µg/mL | ≥ 256 µg/mL | 8 µg/mL | 8 µg/mL | 16 µg/mL | 16 µg/mL | 16 µg/mL | 16 µg/mL | ≥ 256 µg/mL
9 | CC/C(C)=N\N=C1/NC(=O)CS1 | ≥ 256 µg/mL | ≥ 256 µg/mL | ≥ 256 µg/mL | ≥ 256 µg/mL | ≥ 256 µg/mL | ≥ 256 µg/mL | ≥ 256 µg/mL | 8 µg/mL | 2 µg/mL | 2 µg/mL | 2 µg/mL | 2 µg/mL | 2 µg/mL | ≥ 256 µg/mL
10 | O=C1CS/C(=N/N=C\c2ccc([N+](=O)[O-])cc2)N1 | ≥ 256 µg/mL | ≥ 256 µg/mL | ≥ 256 µg/mL | ≥ 256 µg/mL | ≥ 256 µg/mL | ≥ 256 µg/mL | ≥ 256 µg/mL | 16 µg/mL | 8 µg/mL | 4 µg/mL | 8 µg/mL | 4 µg/mL | 8 µg/mL | ≥ 256 µg/mL
11 | O=C1CSC(NN=C2CCCCCCC2)=N1 | ≥ 256 µg/mL | ≥ 256 µg/mL | ≥ 256 µg/mL | ≥ 256 µg/mL | ≥ 256 µg/mL | ≥ 256 µg/mL | ≥ 256 µg/mL | 8 µg/mL | 8 µg/mL | 8 µg/mL | 32 µg/mL | 32 µg/mL | 32 µg/mL | ≥ 256 µg/mL
12 | CC1=C(/C=N\N=C2/NC(=O)CS2)C(C)(C)CC=C1 | ≥ 256 µg/mL | ≥ 256 µg/mL | ≥ 256 µg/mL | ≥ 256 µg/mL | ≥ 256 µg/mL | ≥ 256 µg/mL | ≥ 256 µg/mL | 2 µg/mL | 2 µg/mL | 16 µg/mL | 2 µg/mL | 16 µg/mL | 2 µg/mL | ≥ 256 µg/mL

The next lines start with results.

Row | MIC (Staphylococcus aureus) | MIC (Staphylococcus warneri) | MIC (Enterococcus faecalis) | MIC (Escherichia coli) | MIC (Proteus mirabilis) | MIC (Enterobacter) | MIC (Klebsiella oxytoca) | MIC (Candida albicans) | MIC (Nakaseomyces glabratus) | MIC (Candida tropicalis) | MIC (Pichia kudriavzevii) | MIC (Candida parapsilosis) | MIC ([Candida] sake) | SMILES | MIC [1]
13 | ≥ 256 µg/mL | ≥ 256 µg/mL | ≥ 256 µg/mL | ≥ 256 µg/mL | ≥ 256 µg/mL | ≥ 256 µg/mL | ≥ 256 µg/mL | 2 µg/mL | 2 µg/mL | 2 µg/mL | 2 µg/mL | 2 µg/mL | 4 µg/mL | C=CCC/C(C)=N\N=C1/NC(=O)CS1 | ≥ 256 µg/mL
14 | ≥ 256 µg/mL | ≥ 256 µg/mL | ≥ 256 µg/mL | ≥ 256 µg/mL | ≥ 256 µg/mL | ≥ 256 µg/mL | ≥ 256 µg/mL | 2 µg/mL | 8 µg/mL | 2 µg/mL | 2 µg/mL | 2 µg/mL | 2 µg/mL | C/C(=N\N=C1/NC(=O)CS1)c1cc2ccccc2o1 | ≥ 256 µg/mL
15 | ≥ 256 µg/mL | ≥ 256 µg/mL | ≥ 256 µg/mL | ≥ 256 µg/mL | ≥ 256 µg/mL | ≥ 256 µg/mL | ≥ 256 µg/mL | 8 µg/mL | 8 µg/mL | 16 µg/mL | 16 µg/mL | 16 µg/mL | 16 µg/mL | O=C1CS/C(=N/N=C\c2cccnc2)N1 | ≥ 256 µg/mL
16 | ≥ 256 µg/mL | ≥ 256 µg/mL | ≥ 256 µg/mL | ≥ 256 µg/mL | ≥ 256 µg/mL | ≥ 256 µg/mL | ≥ 256 µg/mL | 8 µg/mL | 8 µg/mL | 8 µg/mL | 16 µg/mL | 8 µg/mL | 16 µg/mL | C/C(=N/N=C1\NC(=O)CS1)c1ccc(Cl)s1 | ≥ 256 µg/mL
17 | ≥ 256 µg/mL | ≥ 256 µg/mL | ≥ 256 µg/mL | ≥ 256 µg/mL | ≥ 256 µg/mL | ≥ 256 µg/mL | ≥ 256 µg/mL | 256 µg/mL | 256 µg/mL | 256 µg/mL | 256 µg/mL | 256 µg/mL | 256 µg/mL | O=C1CS/C(=N/N=C\c2ccncc2)N1 | ≥ 256 µg/mL
18 | ≥ 256 µg/mL | ≥ 256 µg/mL | ≥ 256 µg/mL | ≥ 256 µg/mL | ≥ 256 µg/mL | ≥ 256 µg/mL | ≥ 256 µg/mL | 256 µg/mL | 256 µg/mL | 256 µg/mL | 256 µg/mL | 256 µg/mL | 256 µg/mL | C/C(=N/N=C1\NC(=O)CS1)c1cccnc1 | ≥ 256 µg/mL
19 | ≥ 256 µg/mL | ≥ 256 µg/mL | ≥ 256 µg/mL | ≥ 256 µg/mL | ≥ 256 µg/mL | ≥ 256 µg/mL | ≥ 256 µg/mL | 16 µg/mL | 16 µg/mL | 16 µg/mL | 16 µg/mL | 16 µg/mL | 16 µg/mL | CC1CCC(=N/N=C2\NC(=O)CS2)CC1 (stereo unspecified) | ≥ 256 µg/mL
